Experimental data reported in publication PMC8859974 (Journal of medicinal chemistry, 2019).

How the values were obtained:
[1] = tested on: EA.hy926 cells; experiment: CellASIC microfluidic chemotactic endothelial cell migration; assay type: cell-based; settings: Homo sapiens, EA.hy 926, 12 h, read-out: Best fit IC50, chemotactic endothelial cell migration
[2] = target: T1, PA-CMG2 interaction (Homo sapiens, UniProt P58335, C175A/R40C); experiment: CMG2-PA FRET assay; assay type: binding; settings: for inhibitory effect on CMG2-PA interaction (in words): FRET assay
T1 sequence (P58335 40-217 R40C/C175A): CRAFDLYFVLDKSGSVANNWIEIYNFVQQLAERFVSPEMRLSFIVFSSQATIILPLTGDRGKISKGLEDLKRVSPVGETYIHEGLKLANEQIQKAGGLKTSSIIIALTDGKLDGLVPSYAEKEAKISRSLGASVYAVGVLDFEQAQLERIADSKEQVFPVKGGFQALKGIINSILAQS
Method in brief: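 After AF546 dispensing, 32 nM PA-AF488 solution was added and the mix incubated 4 h. Excitation 485 nm; emission 535 and 595 nm. Artifact-filtered Em595/Em535 FRET ratio was converted to % inhibition against an interaction control (100%) and an EDTA no-interaction control (0%).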

[3] = assay type: in vivo, mice
[4] = target: T1, PA-CMG2 interaction; settings: cited from earlier work
[5] = tested on: bFGF-induced angiogenesis; settings: oral or intraperitoneal administration; cited from earlier work

## O=C(OC[C@H]1O[C@@H](OC(=O)c2cc(O)c(O)c(O)c2)[C@@H](OC(=O)c2cc(O)c(O)c(O)c2)[C@@H](OC(=O)c2cc(O)c(O)c(O)c2)[C@@H]1OC(=O)c1cc(O)c(O)c(O)c1)c1cc(O)c(O)c(O)c1 [compound 8, 1,2,3,4,6-penta-O-galloyl-β-D-mannopyranose]
[1]
  IC50: 0.365 ± 0.129 µM
[2]; FRET based binding assay
  affinity for CMG2 relative to the glucose prototype PGG: up to 10 x
[3]; 10 mg/kg intraperitoneally, compared to vehicle-treated control animals
  weight loss: no significant weight loss
[3]; treated mice
  signs of toxicity (weight loss, hunched posture, behavioral abnormalities): no obvious signs of toxicity

## O=C(O[C@@H]1OC[C@@H](OC(=O)c2ccc(O)c(O)c2O)[C@@H](OC(=O)c2ccc(O)c(O)c2O)[C@H]1OC(=O)c1ccc(O)c(O)c1O)c1ccc(O)c(O)c1O [compound 23, β-D-Ribopiranose tetrakis(2,3,4-trihydroxybenzoate)]
[2]
  inhibitory effect on CMG2-PA interaction (in words): no inhibitory effect

## O=C(OC[C@@H](OC(=O)c1ccc(O)c(O)c1O)[C@@H]1O[C@H](OC(=O)c2ccc(O)c(O)c2O)[C@H](OC(=O)c2ccc(O)c(O)c2O)[C@H]1OC(=O)c1ccc(O)c(O)c1O)c1ccc(O)c(O)c1O [compound 15, α-D-Galactofuranose pentakis(2,3,4-trihydroxybenzoate)]
[2]
  IC50: > 10 µM

## O=C(OC[C@H]1O[C@H](O[C@H]2[C@H](OC(=O)c3cc(O)c(O)c(O)c3)[C@@H](OC(=O)c3cc(O)c(O)c(O)c3)[C@H](OC(=O)c3cc(O)c(O)c(O)c3)O[C@@H]2COC(=O)c2cc(O)c(O)c(O)c2)[C@H](OC(=O)c2cc(O)c(O)c(O)c2)[C@@H](OC(=O)c2cc(O)c(O)c(O)c2)[C@@H]1OC(=O)c1cc(O)c(O)c(O)c1)c1cc(O)c(O)c(O)c1 [compound 25, β-D-Maltose octakis(3,4,5-trihydroxybenzoate)]
[2]
  inhibitory effect on CMG2-PA interaction (in words): did not inhibit CMG2-PA interaction

## O=C(O[C@@H]1OC[C@@H](OC(=O)c2cc(O)c(O)c(O)c2)[C@@H](OC(=O)c2cc(O)c(O)c(O)c2)[C@H]1OC(=O)c1cc(O)c(O)c(O)c1)c1cc(O)c(O)c(O)c1 [compound 10]
[2]
  inhibitory effect on CMG2-PA interaction (in words): no inhibitory effect

## CCCOC(=O)c1cc(O)c(O)c(O)c1 [propyl gallate]
[4]; concentrations up to 300 μM
  inhibitory activity: do not showed any inhibitory activity

## O=C(OC[C@H]1O[C@H](O[C@H]2O[C@H](COC(=O)c3ccc(O)c(O)c3O)[C@@H](OC(=O)c3ccc(O)c(O)c3O)[C@H](OC(=O)c3ccc(O)c(O)c3O)[C@H]2OC(=O)c2ccc(O)c(O)c2O)[C@@H](OC(=O)c2ccc(O)c(O)c2O)[C@@H](OC(=O)c2ccc(O)c(O)c2O)[C@@H]1OC(=O)c1ccc(O)c(O)c1O)c1ccc(O)c(O)c1O [compound 31, α,α-D-Trehalose octakis(2,3,4-trihydroxybenzoate)]
[2]
  inhibitory effect on CMG2-PA interaction (in words): did not inhibit CMG2-PA interaction

## O=C(OC[C@H]1O[C@H](O[C@H]2O[C@H](COC(=O)c3cc(O)c(O)c(O)c3)[C@@H](OC(=O)c3cc(O)c(O)c(O)c3)[C@H](OC(=O)c3cc(O)c(O)c(O)c3)[C@H]2OC(=O)c2cc(O)c(O)c(O)c2)[C@@H](OC(=O)c2cc(O)c(O)c(O)c2)[C@@H](OC(=O)c2cc(O)c(O)c(O)c2)[C@@H]1OC(=O)c1cc(O)c(O)c(O)c1)c1cc(O)c(O)c(O)c1 [compound 27, α,α-D-Trehalose octakis(3,4,5-trihydroxybenzoate)]
[2]
  inhibitory effect on CMG2-PA interaction (in words): did not inhibit CMG2-PA interaction

## O=C(O[C@H]1OC[C@@H](OC(=O)c2ccc(O)c(O)c2O)[C@@H](OC(=O)c2ccc(O)c(O)c2O)[C@H]1OC(=O)c1ccc(O)c(O)c1O)c1ccc(O)c(O)c1O [compound 22, α-D-Ribopiranose tetrakis(2,3,4-trihydroxybenzoate)]
[2]
  inhibitory effect on CMG2-PA interaction (in words): no inhibitory effect

## O=C(OC[C@H]1O[C@@H](OC(=O)c2cc(O)c(O)c(O)c2)[C@H](OC(=O)c2cc(O)c(O)c(O)c2)[C@@H](OC(=O)c2cc(O)c(O)c(O)c2)[C@@H]1OC(=O)c1cc(O)c(O)c(O)c1)c1cc(O)c(O)c(O)c1 [compound 1, 1,2,3,4,6-penta-O-galloyl-ß-D-glucopyranose]
[4]
  IC50 of binding to CMG2: submicromolar
[5]
  angiogenesis in the mouse corneal micropocket assay: inhibits angiogenesis
